Assay results: ChEMBL document CHEMBL4689842, “EUbOPEN Chemogenomics Library wave 1” (2021)

Experiments:
Fibroblast = assay: Incucyte cell viability with human fibroblast; format: toxicity, cell-based; conditions: 10 µM, compound concentration 10 uM; also: filed as whole numbers so only -1 and 0 and 1 occur
U2OS = assay: Multiplex assay against U2OS; format: toxicity, cell-based; conditions: human
In short: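 Hoechst33342, BioTracker Green Microtubule Cytoskeleton Dye, MitoTracker Red and Annexin V Alexa Fluor 680 were added to live cells at seeding, and imaging on a CQ1 microscope at 37°C and 5% CO2 followed compound addition. Gating by CellPathfinder machine learning separated cells into Hoechst high-intensity objects or normal cells, then normal cells into healthy, pyknosed or fragmented nuclei, then pyknosed cells into mitotic or apoptotic. Per cents of healthy-nucleus cells are reported for the tubulin, mitochondrial-mass and membrane-permeability phenotypes.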

[1] = 12 h, 1 µM, compound concentration 1 uM, replicate 1
[2] = 12 h, 1 µM, compound concentration 1 uM, replicate 2
[3] = 12 h, 10 µM, compound concentration 10 uM, replicate 1
[4] = 12 h, 10 µM, compound concentration 10 uM, replicate 2
[5] = 24 h, 1 µM, compound concentration 1 uM, replicate 1
[6] = 24 h, 1 µM, compound concentration 1 uM, replicate 2
[7] = 24 h, 10 µM, compound concentration 10 uM, replicate 1
[8] = 24 h, 10 µM, compound concentration 10 uM, replicate 2
[9] = 48 h, 1 µM, compound concentration 1 uM, replicate 1
[10] = 48 h, 1 µM, compound concentration 1 uM, replicate 2
[11] = 48 h, 10 µM, compound concentration 10 uM, replicate 1
[12] = 48 h, 10 µM, compound concentration 10 uM, replicate 2

## Cl.Cl.Nc1ncnc2c1c(-c1cccc(OCc3ccccc3)c1)cn2[C@H]1C[C@@H](CN2CCC2)C1
Fibroblast; 6 h, replicate number 1, timepoint 6 hours
  Growth Rate: 0
Fibroblast; 12 h, replicate number 1, timepoint 12 hours
  Growth Rate: 0
Fibroblast; 18 h, replicate number 1, timepoint 18 hours
  Growth Rate: 0
Fibroblast; 24 h, replicate number 1, timepoint 24 hours
  Growth Rate: 0
U2OS; [1]
  Population Apoptotic (%): 33%
  Population Fragmented Nuclei (%): 13%
  Population Healthy Nuclei (%): 70%
  Population Hoechst High Intensity Objects (%): 5%
  Population Membrane Permeable-Phenotype (%): 8%
  Population Mitochondria Different-Phenotype (%): 58%
  Population Mitotic Cells (%): 66%
  Population Normal (%): 94%
  Population Pyknosed Nuclei (%): 16%
  Population Tubulin-Different-Phenotype (%): 38%
  Total Cell Count: 176
U2OS; [2]
  Population Apoptotic (%): 29%
  Population Fragmented Nuclei (%): 11%
  Population Healthy Nuclei (%): 67%
  Population Hoechst High Intensity Objects (%): 6%
  Population Membrane Permeable-Phenotype (%): 3%
  Population Mitochondria Different-Phenotype (%): 71%
  Population Mitotic Cells (%): 70%
  Population Normal (%): 93%
  Population Pyknosed Nuclei (%): 20%
  Population Tubulin-Different-Phenotype (%): 52%
  Total Cell Count: 55
U2OS; [3]
  Population Apoptotic (%): 81%
  Population Fragmented Nuclei (%): 23%
  Population Healthy Nuclei (%): 41%
  Population Hoechst High Intensity Objects (%): 9%
  Population Membrane Permeable-Phenotype (%): 67%
  Population Mitochondria Different-Phenotype (%): 100%
  Population Mitotic Cells (%): 18%
  Population Normal (%): 90%
  Population Pyknosed Nuclei (%): 35%
  Population Tubulin-Different-Phenotype (%): 100%
  Total Cell Count: 135
U2OS; [4]
  Population Apoptotic (%): 85%
  Population Fragmented Nuclei (%): 22%
  Population Healthy Nuclei (%): 47%
  Population Hoechst High Intensity Objects (%): 8%
  Population Membrane Permeable-Phenotype (%): 77%
  Population Mitochondria Different-Phenotype (%): 97%
  Population Mitotic Cells (%): 14%
  Population Normal (%): 91%
  Population Pyknosed Nuclei (%): 29%
  Population Tubulin-Different-Phenotype (%): 97%
  Total Cell Count: 90
U2OS; [5]
  Population Apoptotic (%): 56%
  Population Fragmented Nuclei (%): 10%
  Population Healthy Nuclei (%): 69%
  Population Hoechst High Intensity Objects (%): 4%
  Population Membrane Permeable-Phenotype (%): 5%
  Population Mitochondria Different-Phenotype (%): 62%
  Population Mitotic Cells (%): 43%
  Population Normal (%): 95%
  Population Pyknosed Nuclei (%): 20%
  Population Tubulin-Different-Phenotype (%): 34%
  Total Cell Count: 176
U2OS; [6]
  Population Apoptotic (%): 28%
  Population Fragmented Nuclei (%): 13%
  Population Healthy Nuclei (%): 64%
  Population Hoechst High Intensity Objects (%): 6%
  Population Membrane Permeable-Phenotype (%): 4%
  Population Mitochondria Different-Phenotype (%): 68%
  Population Mitotic Cells (%): 71%
  Population Normal (%): 93%
  Population Pyknosed Nuclei (%): 21%
  Population Tubulin-Different-Phenotype (%): 39%
  Total Cell Count: 50
U2OS; [7]
  Population Apoptotic (%): 90%
  Population Fragmented Nuclei (%): 25%
  Population Healthy Nuclei (%): 30%
  Population Membrane Permeable-Phenotype (%): 92%
  Population Mitochondria Different-Phenotype (%): 100%
  Population Mitotic Cells (%): 9%
  Population Pyknosed Nuclei (%): 43%
  Population Tubulin-Different-Phenotype (%): 100%
  Total Cell Count: 157
U2OS; [8]
  Population Apoptotic (%): 92%
  Population Fragmented Nuclei (%): 21%
  Population Healthy Nuclei (%): 35%
  Population Hoechst High Intensity Objects (%): 9%
  Population Membrane Permeable-Phenotype (%): 93%
  Population Mitochondria Different-Phenotype (%): 96%
  Population Mitotic Cells (%): 7%
  Population Normal (%): 90%
  Population Pyknosed Nuclei (%): 42%
  Population Tubulin-Different-Phenotype (%): 96%
  Total Cell Count: 104
U2OS; [9]
  Population Apoptotic (%): 65%
  Population Fragmented Nuclei (%): 10%
  Population Healthy Nuclei (%): 73%
  Population Hoechst High Intensity Objects (%): 2%
  Population Membrane Permeable-Phenotype (%): 4%
  Population Mitochondria Different-Phenotype (%): 34%
  Population Mitotic Cells (%): 34%
  Population Normal (%): 97%
  Population Pyknosed Nuclei (%): 16%
  Population Tubulin-Different-Phenotype (%): 23%
  Total Cell Count: 182
U2OS; [10]
  Population Apoptotic (%): 47%
  Population Fragmented Nuclei (%): 8%
  Population Healthy Nuclei (%): 76%
  Population Hoechst High Intensity Objects (%): 3%
  Population Membrane Permeable-Phenotype (%): 12%
  Population Mitochondria Different-Phenotype (%): 44%
  Population Mitotic Cells (%): 52%
  Population Normal (%): 96%
  Population Pyknosed Nuclei (%): 15%
  Population Tubulin-Different-Phenotype (%): 26%
  Total Cell Count: 55
U2OS; [11]
  Population Apoptotic (%): 100%
  Population Fragmented Nuclei (%): 30%
  Population Healthy Nuclei (%): 7%
  Population Hoechst High Intensity Objects (%): 12%
  Population Membrane Permeable-Phenotype (%): 100%
  Population Mitochondria Different-Phenotype (%): 100%
  Population Mitotic Cells (%): 0%
  Population Normal (%): 87%
  Population Pyknosed Nuclei (%): 61%
  Population Tubulin-Different-Phenotype (%): 100%
  Total Cell Count: 203
U2OS; [12]
  Population Apoptotic (%): 96%
  Population Fragmented Nuclei (%): 21%
  Population Healthy Nuclei (%): 38%
  Population Hoechst High Intensity Objects (%): 23%
  Population Membrane Permeable-Phenotype (%): 96%
  Population Mitotic Cells (%): 3%
  Population Normal (%): 76%
  Population Pyknosed Nuclei (%): 40%
  Total Cell Count: 130
